pIC50, pKi: −log10 of the molar value.
Columns and labels:
[1] = Clearance in dog at 0.5 mg/kg, iv; format: ADME, organism-based, Canis lupus familiaris; parameters: dose 0.5 mg/kg, route intravenous; settings: in vivo
Method in brief: (§1)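 Dogs. Intravenous dose 0.5 mg/kg, used for clearance (L/kg/h), steady-state volume of distribution (L/kg) and iv half-life.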

[2] = Bioavailability in dog at 0.2 mg/kg, po; format: ADME, organism-based, Canis lupus familiaris; settings: in vivo; method in brief: as §1
[3] = Permeability across Caco-2 cells; format: ADME, cell-based; settings: human, read-out: permeability
[4] = Volume of distribution at steady state in dog at 0.5 mg/kg, iv; format: ADME, organism-based, Canis lupus familiaris; parameters: dose 0.5 mg/kg, route intravenous; settings: in vivo, read-out: Vdss; method in brief: as §1
[5] = Half life in dog at 0.2 mg/kg, po; format: ADME, organism-based, Canis lupus familiaris; parameters: dose 0.2 mg/kg, route oral; settings: in vivo
[6] = Half life in dog at 0.5 mg/kg, iv; format: ADME, organism-based, Canis lupus familiaris; parameters: dose 0.5 mg/kg, route intravenous; settings: in vivo; method in brief: as §1
[7] = Metabolic stability in human liver microsomes after 10 mins; format: ADME, Microsome; settings: read-out: Stability
Method in brief: (§2)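 Human liver microsomes, 10-min incubation. Metabolic stability given as % compound remaining. Microsomal intrinsic clearance rate (nmol/min/mg) is based on the % remaining after 10 min.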

Liver microsomes = experiment: Metabolic stability in human liver microsomes assessed as microsomal intrinsic clearance rate; format: ADME, Microsome; method in brief: as §2
Coagulation factor X [8] = biological target: T1, Coagulation factor X (Homo sapiens, UniProt P00742); experiment: Inhibition of human factor 10a
T1 sequence (P00742 41-179 limits assumed): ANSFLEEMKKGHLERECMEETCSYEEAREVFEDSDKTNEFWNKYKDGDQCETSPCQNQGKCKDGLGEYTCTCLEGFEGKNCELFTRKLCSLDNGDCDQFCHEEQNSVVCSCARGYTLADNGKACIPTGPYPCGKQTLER
T1 sequence (P00742 235-488 limits assumed): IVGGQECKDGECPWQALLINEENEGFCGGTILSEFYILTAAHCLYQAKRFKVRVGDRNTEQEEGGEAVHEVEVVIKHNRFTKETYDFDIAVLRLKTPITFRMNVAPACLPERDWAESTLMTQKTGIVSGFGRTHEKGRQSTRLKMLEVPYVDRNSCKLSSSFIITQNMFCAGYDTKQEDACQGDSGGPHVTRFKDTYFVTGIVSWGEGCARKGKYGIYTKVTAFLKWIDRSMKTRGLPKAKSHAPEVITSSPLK

[9] = Cytotoxicity against HEK cells; format: cell-based; settings: Homo sapiens, HEK293
[10] = biological target: Vitamin K-dependent protein C (Homo sapiens, UniProt P04070); experiment: Inhibition of human activated protein C
Vitamin K-dependent protein C, sequence (P04070 43-197 limits assumed): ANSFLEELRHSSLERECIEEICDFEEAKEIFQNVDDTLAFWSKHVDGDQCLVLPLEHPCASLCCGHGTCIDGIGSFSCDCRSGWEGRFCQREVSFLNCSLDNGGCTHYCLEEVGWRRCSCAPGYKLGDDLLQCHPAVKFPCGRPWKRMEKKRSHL
Vitamin K-dependent protein C, sequence (P04070 212-461 limits assumed): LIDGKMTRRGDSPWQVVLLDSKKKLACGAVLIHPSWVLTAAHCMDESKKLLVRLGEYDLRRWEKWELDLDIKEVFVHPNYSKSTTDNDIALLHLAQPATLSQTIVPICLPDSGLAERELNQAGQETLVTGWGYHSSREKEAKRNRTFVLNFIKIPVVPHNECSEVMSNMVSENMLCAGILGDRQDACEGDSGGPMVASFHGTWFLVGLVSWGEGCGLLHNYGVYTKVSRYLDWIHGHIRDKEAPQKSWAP

Coagulation factor VII = biological target: T2, Coagulation factor VII (Homo sapiens, UniProt P08709); experiment: Inhibition of human factor 7a
T2 sequence (P08709 whole entry): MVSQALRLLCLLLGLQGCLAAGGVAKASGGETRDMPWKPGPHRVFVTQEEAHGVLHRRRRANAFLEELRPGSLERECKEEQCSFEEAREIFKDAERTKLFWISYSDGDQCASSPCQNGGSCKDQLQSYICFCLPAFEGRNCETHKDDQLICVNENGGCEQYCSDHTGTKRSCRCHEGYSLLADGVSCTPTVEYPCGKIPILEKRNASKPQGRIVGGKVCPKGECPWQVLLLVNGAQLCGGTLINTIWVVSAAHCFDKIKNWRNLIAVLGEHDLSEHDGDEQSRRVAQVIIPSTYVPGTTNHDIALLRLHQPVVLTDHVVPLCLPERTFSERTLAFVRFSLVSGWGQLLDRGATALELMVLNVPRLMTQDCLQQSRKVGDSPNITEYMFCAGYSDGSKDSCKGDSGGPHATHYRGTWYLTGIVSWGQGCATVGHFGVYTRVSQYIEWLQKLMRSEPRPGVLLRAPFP

Plasminogen = Plasminogen (Homo sapiens, UniProt P00747); experiment: Inhibition of human Plasmin
Plasminogen, sequence (P00747 97-580 limits assumed): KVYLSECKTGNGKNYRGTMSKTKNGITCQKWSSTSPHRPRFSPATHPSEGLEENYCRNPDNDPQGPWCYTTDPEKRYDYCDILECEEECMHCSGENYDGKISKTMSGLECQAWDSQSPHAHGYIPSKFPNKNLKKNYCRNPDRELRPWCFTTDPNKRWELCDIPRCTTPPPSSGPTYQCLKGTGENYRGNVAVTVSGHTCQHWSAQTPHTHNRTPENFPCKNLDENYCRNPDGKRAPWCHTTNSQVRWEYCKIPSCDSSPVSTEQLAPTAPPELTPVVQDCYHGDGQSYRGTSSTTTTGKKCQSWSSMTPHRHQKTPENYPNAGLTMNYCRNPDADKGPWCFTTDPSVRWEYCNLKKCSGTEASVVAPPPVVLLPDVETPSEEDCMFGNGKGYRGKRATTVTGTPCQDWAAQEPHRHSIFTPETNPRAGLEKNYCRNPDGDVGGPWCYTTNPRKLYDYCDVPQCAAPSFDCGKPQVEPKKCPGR
Plasminogen, sequence (P00747 581-810 limits assumed): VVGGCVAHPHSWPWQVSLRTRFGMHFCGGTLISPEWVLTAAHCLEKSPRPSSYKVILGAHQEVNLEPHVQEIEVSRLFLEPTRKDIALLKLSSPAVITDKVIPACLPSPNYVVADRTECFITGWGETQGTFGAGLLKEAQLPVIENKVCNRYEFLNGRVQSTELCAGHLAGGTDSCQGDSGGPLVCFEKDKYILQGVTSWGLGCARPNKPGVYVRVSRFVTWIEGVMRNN

[11] = biological target: Urokinase-type plasminogen activator (Homo sapiens, UniProt P00749); experiment: Inhibition of human urokinase
[12] = biological target: Tissue-type plasminogen activator (Homo sapiens, UniProt P00750); experiment: Inhibition of human tissue plasminogen activator
Tissue-type plasminogen activator, sequence (P00750 whole entry): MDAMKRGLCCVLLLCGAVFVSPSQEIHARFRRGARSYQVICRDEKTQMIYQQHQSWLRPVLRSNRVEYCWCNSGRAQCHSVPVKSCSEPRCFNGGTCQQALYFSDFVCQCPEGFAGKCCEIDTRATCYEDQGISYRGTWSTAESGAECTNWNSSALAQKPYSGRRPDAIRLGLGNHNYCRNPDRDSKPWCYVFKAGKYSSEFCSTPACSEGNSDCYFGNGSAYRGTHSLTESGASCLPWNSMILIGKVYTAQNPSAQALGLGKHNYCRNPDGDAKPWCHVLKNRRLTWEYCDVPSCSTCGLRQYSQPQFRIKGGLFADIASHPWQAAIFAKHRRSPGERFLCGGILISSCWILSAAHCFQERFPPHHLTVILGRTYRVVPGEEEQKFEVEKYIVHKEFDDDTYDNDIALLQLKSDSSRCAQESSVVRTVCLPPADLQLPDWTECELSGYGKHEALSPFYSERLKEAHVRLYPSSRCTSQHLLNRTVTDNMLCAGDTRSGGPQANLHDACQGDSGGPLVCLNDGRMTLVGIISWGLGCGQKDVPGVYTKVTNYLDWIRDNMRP

Trypsin = Trypsin (Homo sapiens, UniProt P07477+P07478+P35030); experiment: Inhibition of human trypsin; format: protein assay
Plasma kallikrein = Plasma kallikrein (Homo sapiens, UniProt P03952); experiment: Inhibition of human plasma kallikrein; format: cell-free
Plasma kallikrein, sequence (P03952 20-390 limits assumed): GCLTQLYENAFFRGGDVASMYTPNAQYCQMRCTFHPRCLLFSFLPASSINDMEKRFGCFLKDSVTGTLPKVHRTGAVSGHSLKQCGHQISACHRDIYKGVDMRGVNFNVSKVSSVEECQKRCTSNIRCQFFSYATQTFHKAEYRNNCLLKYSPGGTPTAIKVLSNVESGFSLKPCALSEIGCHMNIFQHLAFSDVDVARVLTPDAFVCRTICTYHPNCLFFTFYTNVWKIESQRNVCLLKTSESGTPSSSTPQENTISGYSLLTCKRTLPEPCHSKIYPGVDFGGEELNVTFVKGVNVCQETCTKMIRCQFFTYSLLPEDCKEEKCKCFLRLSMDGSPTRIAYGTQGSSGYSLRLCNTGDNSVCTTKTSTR
Plasma kallikrein, sequence (P03952 391-638 limits assumed): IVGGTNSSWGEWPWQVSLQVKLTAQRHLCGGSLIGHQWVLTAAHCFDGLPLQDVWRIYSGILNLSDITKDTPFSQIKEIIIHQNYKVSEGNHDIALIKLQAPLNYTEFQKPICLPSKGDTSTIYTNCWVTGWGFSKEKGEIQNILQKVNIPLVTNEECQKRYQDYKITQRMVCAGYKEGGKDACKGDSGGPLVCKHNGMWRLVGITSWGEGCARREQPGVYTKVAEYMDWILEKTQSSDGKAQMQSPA

[13] = Inhibition of human chymotrypsin
Coagulation factor XI = Coagulation factor XI (Homo sapiens, UniProt P03951); experiment: Inhibition of human factor 11a
Coagulation factor XI, sequence (P03951 19-387 limits assumed): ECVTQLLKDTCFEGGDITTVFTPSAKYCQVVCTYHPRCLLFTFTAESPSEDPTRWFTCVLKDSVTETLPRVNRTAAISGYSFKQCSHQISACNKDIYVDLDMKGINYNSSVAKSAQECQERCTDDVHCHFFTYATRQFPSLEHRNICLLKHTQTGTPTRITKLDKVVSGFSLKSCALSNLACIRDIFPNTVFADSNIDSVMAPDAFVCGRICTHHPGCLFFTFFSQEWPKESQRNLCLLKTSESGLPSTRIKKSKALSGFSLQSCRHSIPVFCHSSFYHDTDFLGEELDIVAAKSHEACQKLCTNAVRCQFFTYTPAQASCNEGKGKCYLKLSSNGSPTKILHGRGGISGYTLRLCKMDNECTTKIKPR
Coagulation factor XI, sequence (P03951 388-625 limits assumed): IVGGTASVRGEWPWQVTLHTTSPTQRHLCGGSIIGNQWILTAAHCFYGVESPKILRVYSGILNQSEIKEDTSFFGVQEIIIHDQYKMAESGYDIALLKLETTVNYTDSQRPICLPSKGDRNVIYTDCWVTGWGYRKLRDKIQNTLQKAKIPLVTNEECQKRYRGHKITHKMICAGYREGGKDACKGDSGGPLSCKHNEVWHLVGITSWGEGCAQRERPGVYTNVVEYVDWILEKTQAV

Prothrombin = Prothrombin (Homo sapiens, UniProt P00734); experiment: Inhibition of human thrombin
Coagulation factor X [14] = biological target: T1, Coagulation factor X; experiment: Inhibition of human factor 10a in presence of prothrombin at 25 degC
Method in brief: (§3)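 Purified human factor Xa. […] Prothrombinase-type inhibition measured with prothrombin as substrate at 25 °C, and with saturating prothrombin at 37 °C. Values are averages of at least 2 determinations.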

Coagulation factor X [15] = biological target: T1, Coagulation factor X; experiment: Inhibition of human factor 10a in presence of tripeptide substrate at 25 degC
Coagulation factor X [16] = biological target: T1, Coagulation factor X; experiment: Inhibition of human factor 10a in presence of saturating prothrombin at 37 degC; method in brief: as §3
Coagulation factor X [17] = biological target: T1, Coagulation factor X; experiment: Inhibition of human factor 10a in presence of tripeptide substrate at 37 degC

Structure (SMILES)	clearance [1] [mL/min/kg]	bioavailability [2] [%]	Vd [4] [L/kg]	half-life [5] [h]	half-life [6] [h]	pKi (Coagulation factor X [8])	CL (Liver microsomes) [nmol/mg/min]	pIC50 [9]	pKi [10]	pKi (Coagulation factor VII)	pKi (Plasminogen)	pKi [11]	pKi [12]	Ki (Trypsin) [µM]	pKi (Plasma kallikrein)	pKi [13]	pKi (Coagulation factor XI)	pKi (Prothrombin)	other results
O=C(N[C@H]1CCC[C@H]1NC(=O)c1ccc(Cl)s1)c1ccc(-n2ccccc2=O)cc1	11.7	60	0.8	0.7	0.7	–	–	–	–	–	–	–	–	–	–	–	–	–	Papp [3]: 9.2 ×10⁻⁶ cm/s; remaining at 10 min [7]: 79%; clearance (Liver microsomes): 0.063 nmol/min/mg
CS(=O)(=O)N1C[C@H](NC(=O)c2ccc(-n3ccccc3=O)cc2)[C@H](NC(=O)c2ccc(Cl)s2)C1	–	–	–	–	–	9.36	0	< 4.00	–	–	–	–	–	–	–	–	–	–	–
CN(C)C(=O)N1C[C@H](NC(=O)c2ccc(-n3ccccc3=O)cc2)[C@H](NC(=O)c2ccc(Cl)s2)C1	–	–	–	–	–	9.25	0	< 4.00	–	–	–	–	–	–	–	–	–	–	–
O=C(N[C@H]1C[C@H](CO)C[C@H]1NC(=O)c1ccc(Cl)s1)c1ccc(-n2ccccc2=O)cc1	–	–	–	–	–	9.25	–	–	< 4.68	< 4.96	< 4.66	< 4.85	< 4.68	> 5	< 4.97	< 4.70	–	–	remaining at 10 min [7]: 100%
O=C(N[C@H]1COC[C@H]1NC(=O)c1ccc(Cl)s1)c1ccc(-n2ccccc2=O)cc1	26.7	97	1	1.2	1.2	8.59	0.031	–	< 4.68	< 4.96	< 4.66	< 4.85	< 4.68	> 5	–	< 4.70	< 4.96	< 4.92	–
O=C(N[C@H]1CNC[C@H]1NC(=O)c1ccc(Cl)s1)c1ccc(-n2ccccc2=O)cc1	–	–	–	–	–	8.02	0	< 4.00	–	–	–	–	–	–	–	–	–	–	–
CC(C)C(=O)N1C[C@H](NC(=O)c2ccc(-n3ccccc3=O)cc2)[C@H](NC(=O)c2ccc(Cl)s2)C1	–	–	–	–	–	8.89	0	< 4.00	–	–	–	–	–	–	–	–	–	–	–
CCS(=O)(=O)N1C[C@H](NC(=O)c2ccc(-n3ccccc3=O)cc2)[C@H](NC(=O)c2ccc(Cl)s2)C1	25	16	1.1	1.3	0.7	9.19	0	< 4.00	< 4.68	< 4.96	< 4.66	< 4.85	< 4.68	> 5	< 4.97	< 4.70	5.18	5.40	Papp [3]: < 1.5 ×10⁻⁶ cm/s
CNC(=O)N1C[C@H](NC(=O)c2ccc(-n3ccccc3=O)cc2)[C@H](NC(=O)c2ccc(Cl)s2)C1	–	–	–	–	–	8.96	0	< 4.00	–	–	–	–	–	–	–	–	–	–	–
COC(=O)N1C[C@H](NC(=O)c2ccc(-n3ccccc3=O)cc2)[C@H](NC(=O)c2ccc(Cl)s2)C1	–	–	–	–	–	9.13	0	< 4.00	–	–	–	–	–	–	–	–	–	–	–
CC(=O)N1C[C@H](NC(=O)c2ccc(-n3ccccc3=O)cc2)[C@H](NC(=O)c2ccc(Cl)s2)C1	30	5	2.4	0.8	0.8	9.24	0	< 4.00	< 4.68	< 4.96	< 4.66	< 4.85	< 4.68	> 5	< 5.22	< 4.70	4.99	5.26	Papp [3]: < 1.5 ×10⁻⁶ cm/s
O=C(N[C@H]1c2ccccc2C[C@H]1NC(=O)c1ccc(Cl)s1)c1ccc(-n2ccccc2=O)cc1	–	–	–	–	–	9.57	–	–	–	–	–	–	–	–	–	–	–	–	remaining at 10 min [7]: 32%
O=C(N[C@H]1C[C@H](C(=O)O)C[C@H]1NC(=O)c1ccc(Cl)s1)c1ccc(-n2ccccc2=O)cc1	–	–	–	–	–	8.72	–	–	< 4.68	< 4.96	< 4.66	< 4.85	< 4.68	> 5	< 5.22	< 4.70	< 4.96	< 4.92	–
CCOC(=O)N1C[C@H](NC(=O)c2ccc(-n3ccccc3=O)cc2)[C@H](NC(=O)c2ccc(Cl)s2)C1	43.3	25	2.4	2.7	1.4	9.30	0	< 4.00	< 4.68	< 4.96	< 4.66	< 4.85	< 4.68	> 5	< 5.22	< 4.70	5.13	5.40	Papp [3]: 2.5 ×10⁻⁶ cm/s; pKi (Coagulation factor X [14]): 8.12; pKi (Coagulation factor X [15]): 9.14; pKi (Coagulation factor X [16]): 7.52; pKi (Coagulation factor X [17]): 8.59

Reference: ChEMBL document CHEMBL1149671, “Enantiopure five-membered cyclicdiamine derivatives as potent and selective inhibitors of factor Xa. Improving in vitro metabolic stability via core modifications” (Bioorg Med Chem Lett, 2007)
